The values that follow come from ChEMBL document CHEMBL1126878, “4,5-Dihydro-1-phenyl-1H-2,4-benzodiazepines: novel antiarrhythmic agents” (J Med Chem, 1993).

SMILES strings stand for the structures. Bounds are passed on as bounds.

For data set [1], the system named is Felis catus. The experiment in a line: Ventricular fribrillation threshold (VFT) after iv administration to anesthetized, acutely infarcted cats at 3 mg/kg. Type of data set: functional, Heart. The gist of the method: (§1)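 Anesthetized cats given a slow iv bolus, with single-stage LAD occlusion 10 min later. Stimulating current raised until fibrillation; three baseline sequences about 15 min apart. Pacing repeated every 15 min for 2 h after occlusion, then every 30 min, for 5 h in total. Values are the mean maximum change over 5 h in VFT (mamps) or ERP (ms); cardioversion at 14–50 J.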

Data set [2] relates to Canis familiaris. Put plainly: Minimal effective dose that resulted in significant reduction in PVC frequency in conscious dogs by po administration after 24 hours of coronary artery ligation. The class given is functional. Particulars: Canis lupus familiaris, read-out: MED. The method in brief: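 Dogs (8.0–19.1 kg) underwent LAD occlusion under halothane anesthesia with Holter electrodes. 24 h after occlusion, animals with PVCs exceeding 50% of heart rate were dosed orally by gavage with agent in water (n = 4 per group). Holter recorded 1 h before and 12–24 h after dosing.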

The test system of data set [3] is Cavia porcellus. The experiment in a line: In vivo index of cardiac contractility using paced guinea pig model. The class given is functional. The gist of the method: (§2)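 Guinea pig paced in vivo model. Hemodynamics recorded in normal sinus rhythm; ERP measured during brief pacing at baseline and 10 min after dosing. Bolus of 1 mL/kg via left ventricular catheter for doses <10 mg/kg; higher doses infused over 1 min. Cumulative dosing every 15 min up to the maximally tolerated dose (dP/dt reduced >50%). ED20 (ERP +20 ms) and dP/dt20 (20% drop in LV pressure-rise rate) derived by linear regression of individual dose-response curves.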

Data set [4] concerns Felis catus. Put plainly: Effective refractory period (ERP) after iv administration to anesthetized, acutely infarcted cats at x mg/kg. Type of data set: functional. The method in brief: as §1
Data set [5] relates to Cavia porcellus. Put plainly: Effective dose in vivo for cardiac refractoriness (ERP) using paced guinea pig model. Type of data set: functional. The gist of the method: as §2
The target of data set [6] is Sodium channel protein type 5 subunit alpha (cardiac sodium channel) (Rattus norvegicus, UniProt P15389). Put plainly: in vitro. The note with it: sodium channel from cardiac myocytes, probe [3H]batrachotoxin ([3H]BTX).
The subject of data set [7] is Cavia porcellus. Put plainly: Minimal effective dose that resulted in significant delay in the onset of arrhythmias in guinea pig with iv administration of aconitine hydrochloride. The class given is functional. The note with it: read-out: MED. The method in brief: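 Guinea pigs (n = 6 per dose, parallel groups) received agent or saline iv (1 mL/kg) 10 min before a lethal aconitine hydrochloride challenge (34 μg/kg iv). Times to first PVC, sustained VT and VF (>15 s) were recorded and compared with concurrent controls by one-way ANOVA. MED taken from an ascending semilogarithmic dose escalation as the dose giving significant delay in arrhythmia onset.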

For data set [8], the system named is Felis catus. The experiment in a line: Effective refractory period (ERP) after iv administration to anesthetized, acutely infarcted cats at 0.03 mg/kg. Type of data set: functional. The method in brief:
as §1

In data set [9] the test system is Felis catus. Put plainly: Ventricular fribrillation threshold (VFT) after iv administration to anesthetized, acutely infarcted cats at 0.03 mg/kg. Type of data set: functional, Heart. The gist of the method:
as §1

The test system of data set [10] is Felis catus. Put plainly: Effective refractory period (ERP) after iv administration to anesthetized, acutely infarcted cats at 3 mg/kg. The class given is functional. The method in brief: as §1
For data set [11], the system named is Felis catus. The experiment in a line: Ventricular fribrillation threshold (VFT) after iv administration to anesthetized, acutely infarcted cats at 1 mg/kg. The class given is functional, Heart. The gist of the method: as §1
Data set [12] relates to Felis catus. The experiment in a line: Effective refractory period (ERP) after iv administration to anesthetized, acutely infarcted cats at 1 mg/kg. Type of data set: functional. The gist of the method:
as §1

The subject of data set [13] is Felis catus. Put plainly: Ventricular fribrillation threshold (VFT) after iv administration to anesthetized, acutely infarcted cats at 0.3 mg/kg. The class given is functional, Heart. The gist of the method:
as §1

In data set [14] the test system is Felis catus. Put plainly: Ventricular fribrillation threshold (VFT) after iv administration to anesthetized, acutely infarcted cats at 5 mg/kg. Type of data set: functional, Heart. The method in brief:
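Anesthetized cats received a slow iv bolus of test agent, followed 10 min later by single-stage LAD occlusion. Before dosing, VFT was measured three times about 15 min apart as baseline, raising the stimulating current until fibrillation was induced. After occlusion, pacing was repeated every 15 min for 2 h, then every 30 min, to 5 h. The value is the mean maximum VFT change (mamps) over 5 h.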

Data set [15] relates to Felis catus. Put plainly: Effective refractory period (ERP) after iv administration to anesthetized, acutely infarcted cats at 0.3 mg/kg. The class given is functional. The gist of the method: as §1

Sequence of Sodium channel protein type 5 subunit alpha (cardiac sodium channel) (P15389 whole entry): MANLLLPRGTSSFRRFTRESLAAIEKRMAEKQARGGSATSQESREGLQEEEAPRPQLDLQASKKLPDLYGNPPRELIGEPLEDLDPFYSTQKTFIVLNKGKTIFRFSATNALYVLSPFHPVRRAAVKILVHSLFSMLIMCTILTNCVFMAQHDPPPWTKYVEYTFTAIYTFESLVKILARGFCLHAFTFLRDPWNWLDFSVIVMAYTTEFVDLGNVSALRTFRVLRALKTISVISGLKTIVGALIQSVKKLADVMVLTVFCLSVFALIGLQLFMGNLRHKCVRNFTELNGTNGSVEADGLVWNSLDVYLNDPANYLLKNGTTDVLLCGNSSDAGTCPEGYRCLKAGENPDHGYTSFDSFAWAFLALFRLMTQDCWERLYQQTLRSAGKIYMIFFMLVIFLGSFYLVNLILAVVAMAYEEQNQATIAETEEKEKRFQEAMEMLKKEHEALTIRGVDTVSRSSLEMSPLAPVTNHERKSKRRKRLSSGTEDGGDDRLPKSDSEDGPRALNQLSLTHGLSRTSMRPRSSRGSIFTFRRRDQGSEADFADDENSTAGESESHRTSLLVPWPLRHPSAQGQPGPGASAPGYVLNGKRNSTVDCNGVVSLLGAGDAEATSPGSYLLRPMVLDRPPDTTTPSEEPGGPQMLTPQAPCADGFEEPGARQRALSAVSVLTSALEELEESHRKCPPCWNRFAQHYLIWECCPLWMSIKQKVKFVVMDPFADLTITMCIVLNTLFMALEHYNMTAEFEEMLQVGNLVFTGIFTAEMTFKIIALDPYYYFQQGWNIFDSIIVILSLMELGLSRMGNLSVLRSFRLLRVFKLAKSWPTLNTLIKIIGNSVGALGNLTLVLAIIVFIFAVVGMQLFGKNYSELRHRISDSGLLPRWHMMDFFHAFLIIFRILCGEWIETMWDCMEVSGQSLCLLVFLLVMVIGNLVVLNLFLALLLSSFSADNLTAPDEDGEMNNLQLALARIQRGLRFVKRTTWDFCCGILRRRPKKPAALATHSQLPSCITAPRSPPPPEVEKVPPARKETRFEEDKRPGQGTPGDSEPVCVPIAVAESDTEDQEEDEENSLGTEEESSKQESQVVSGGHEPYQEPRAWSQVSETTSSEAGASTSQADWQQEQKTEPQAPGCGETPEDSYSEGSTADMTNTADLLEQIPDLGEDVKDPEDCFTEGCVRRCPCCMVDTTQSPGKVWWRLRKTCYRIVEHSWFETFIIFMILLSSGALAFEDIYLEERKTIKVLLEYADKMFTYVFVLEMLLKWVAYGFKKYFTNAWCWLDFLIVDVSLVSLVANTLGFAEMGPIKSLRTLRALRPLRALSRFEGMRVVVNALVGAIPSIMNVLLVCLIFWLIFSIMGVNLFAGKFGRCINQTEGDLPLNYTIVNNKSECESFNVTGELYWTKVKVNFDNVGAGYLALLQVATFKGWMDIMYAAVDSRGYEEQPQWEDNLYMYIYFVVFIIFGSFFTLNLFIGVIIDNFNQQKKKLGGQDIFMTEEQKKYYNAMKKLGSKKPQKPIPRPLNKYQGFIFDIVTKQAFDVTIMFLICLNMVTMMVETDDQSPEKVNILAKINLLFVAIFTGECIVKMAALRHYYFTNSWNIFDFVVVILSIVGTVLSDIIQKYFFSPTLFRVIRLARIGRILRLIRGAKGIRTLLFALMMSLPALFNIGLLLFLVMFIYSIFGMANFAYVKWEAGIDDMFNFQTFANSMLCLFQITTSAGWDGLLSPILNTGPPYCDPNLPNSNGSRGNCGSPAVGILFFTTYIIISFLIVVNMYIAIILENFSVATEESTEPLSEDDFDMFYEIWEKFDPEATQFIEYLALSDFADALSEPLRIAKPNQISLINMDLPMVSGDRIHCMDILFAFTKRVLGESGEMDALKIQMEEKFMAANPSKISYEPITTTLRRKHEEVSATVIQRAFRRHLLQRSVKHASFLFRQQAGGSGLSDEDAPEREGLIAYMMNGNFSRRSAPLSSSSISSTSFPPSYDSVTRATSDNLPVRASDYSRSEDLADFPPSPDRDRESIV

A word on the inhibition: it is the change of the read-out against control, counted positive when it falls. Low readings indicate a weak effect, high ones a strong effect. `CCC1=NC(C)(c2ccccc2)c2ccccc2CN1C.O=C(O)/C=C/C(=O)O` (centres undefined) registered a VFT in data set [1] of 81 mA. Also, the figures for the minimal effective dose in data set [2] and in data set [7] were 10 mg/kg and below 3 mg/kg, respectively. In addition, in [3], the dP/dt20 was found to be 1.2 mg/kg. For the same compound, the ERP in data set [4] is reported as 78 ms. In [5], this compound gave an ED20 of 0.7 mg/kg. This compound also displayed an inhibition at 10 µM in [6] of 60%.

With `CN(CCOc1ccc(NS(C)(=O)=O)cc1)CCc1ccc(NS(C)(=O)=O)cc1` [DOFETILIDE], the ERP in [8] worked out at 85 ms. The same compound yielded a VFT in data set [9] of 43 mA.

Consider `C=C[C@H]1CN2CC[C@H]1C[C@@H]2[C@@H](O)c1ccnc2ccc(OC)cc12` [QUINIDINE], for which the minimal effective dose in data set [2] turned out to be 30 mg/kg; in data set [7], 1 mg/kg. Moreover, the dP/dt20 in data set [3] is 2.5 mg/kg. Moreover, the ED20 in [5] turned out to be 7.2 mg/kg. The compound further gave an inhibition at 10 µM in data set [6] of 68%.

In the case of `O=C(NCC1CCCCN1)c1cc(OCC(F)(F)F)ccc1OCC(F)(F)F` (centres undefined) [FLECAINIDE], the VFT in [1] is given as 30 mA. The minimal effective dose came out at 10 mg/kg in data set [2] and 3 mg/kg in data set [7]. In data set [3], the dP/dt20 was 1.8 mg/kg. Moreover, the ED20 in [5] was 12.8 mg/kg. In addition, the inhibition at 10 µM in data set [6] was 74%. The compound also came in with an ERP in data set [10] of 5 ms.

Take `CN1Cc2ccccc2[C@H](c2ccccc2)N=C1CCc1ccccc1.Cl`: the minimal effective dose was found to be 10 mg/kg in data set [2] and 0.1 mg/kg in [7]. In data set [3], this compound showed a dP/dt20 of 0.02 mg/kg. This compound showed a VFT in [11] of 82 mA. In data set [5], the ED20 worked out at 0.02 mg/kg. Also, in data set [12], the ERP was found to be 21 ms.

For the compound `CN1Cc2ccccc2C(C)(c2ccccc2)N=C1CC(O)c1ccccc1` (centres undefined), the minimal effective dose in data set [2] was 10 mg/kg; in data set [7], below 3 mg/kg. Moreover, in data set [3], the dP/dt20 came to 0.1 mg/kg. In [5], this compound registered an ED20 of 0.1 mg/kg. The inhibition at 10 µM in data set [6] came out at 92%.

Take `CCC1=N[C@@H](c2ccccc2)c2ccccc2CN1C.Cl`: the results for the minimal effective dose in data set [2] and in data set [7] were above 10 mg/kg and 3 mg/kg, respectively. The compound also yielded a dP/dt20 in data set [3] of 0.09 mg/kg. Also, in data set [5], the ED20 stood at 7.1 mg/kg. Also, in data set [6], testing at 10 µM gave an inhibition of 45%.

As to `CN1Cc2ccccc2[C@@H](c2ccccc2)N=C1CCc1ccccc1.Cl`, the figures for the minimal effective dose in [2] and in [7] were 3 mg/kg and 0.1 mg/kg, respectively. In [3], this compound gave a dP/dt20 of 0.03 mg/kg. The compound also gave an ERP in data set [4] of 13 ms. Further, the VFT in data set [13] turned out to be 37 mA. In data set [5], this compound displayed an ED20 of 0.03 mg/kg.

Take `CCOC(=O)C1(c2ccccc2)N=C(CC)N(C)Cc2ccccc21.O=C(O)/C=C/C(=O)O` (centres undefined): the minimal effective dose in [2] was 3 mg/kg; in data set [7] it was below 3 mg/kg. The compound also yielded a dP/dt20 in data set [3] of 0.1 mg/kg. The same compound displayed an ERP in [4] of 47 ms. Also, in data set [13], the VFT came to 84 mA. In addition, the ED20 in data set [5] came to 0.4 mg/kg. Further, in data set [6], the inhibition at 10 µM turned out to be 56%.

`CN1Cc2ccccc2C(c2ccccc2)N=C1CCc1ccccc1.Cl` (centres undefined): the minimal effective dose was 3 mg/kg in data set [2] and below 3 mg/kg in data set [7]. In addition, the dP/dt20 in data set [3] was found to be 0.02 mg/kg. For the same compound, in [11], the VFT came to 95 mA. The compound further came in with an ED20 in data set [5] of 0.04 mg/kg. In data set [12], this compound displayed an ERP of 61 ms.

As to `CN1Cc2ccccc2C(c2ccccc2)N=C1CCc1ccc(Cl)cc1.O=C(O)/C=C/C(=O)O` (centres undefined), the minimal effective dose in data set [2] and in [7] was 3 mg/kg in each case. Besides, the dP/dt20 in data set [3] stood at 0.85 mg/kg. In data set [11], this compound showed a VFT of 93 mA. The ERP in data set [4] came out at 45 ms. The ED20 in data set [5] worked out at 0.1 mg/kg. Besides, in data set [6], the inhibition at 10 µM amounted to 97%.

For `CC(C)N(CCC(C(N)=O)(c1ccccc1)c1ccccn1)C(C)C` (centres undefined) [DISOPYRAMIDE], the minimal effective dose in data set [2] is 40 mg/kg; in data set [7], 1 mg/kg. The same compound gave a dP/dt20 in data set [3] of 0.03 mg/kg. Further, the ERP in data set [4] stood at 26 ms. Also, the ED20 in [5] stood at 0.2 mg/kg. Moreover, the inhibition at 10 µM in data set [6] came to 17%. This compound had a VFT in data set [14] of 73 mA.

For the compound `CCC1=N[C@H](c2ccccc2)c2ccccc2CN1C.Cl`, the minimal effective dose in [2] came to 10 mg/kg; in [7], 3 mg/kg. In [3], this compound returned a dP/dt20 of 0.3 mg/kg. In [15], the ERP was found to be 16 ms. In data set [13], this compound yielded a VFT of 63 mA. Besides, the ED20 in [5] amounted to 0.3 mg/kg. Moreover, 10 µM produced 42% inhibition in [6].

Take `CCC1=NC(c2ccccc2)c2ccccc2CN1C.Cl` (centres undefined): the minimal effective dose in [2] was 10 mg/kg; in data set [7] it was 3 mg/kg. In [3], the dP/dt20 stood at 0.8 mg/kg. Besides, the VFT in [11] turned out to be 84 mA. The ED20 in data set [5] was 0.6 mg/kg. In addition, in [6], 10 µM produced 50% inhibition. The ERP in [12] amounted to 13 ms.
